KCC2 mod: modulators of human KCC2 chloride dependent transport; hit rate 2.2% among 190,000; Q9H2X9; B-score of Tl+ flux slope (higher = more flux/activation; lower = inhibition) at 10 µM; KCC2 cells, thallium flux FluoZin-2 fluorescence; AID 1456;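 active = thallium flux slope and its plate-corrected score both differing from the plate sample mean at a set confidence after two filtering rounds, in either direction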;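 note: slope of fluorescence scaled to starting intensity during 10 to 20 s after thallium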
ROMK mod: modulators of human ROMK potassium channel; Tet-inducible ROMK, thallium flux fluorescence; actives lie on both sides; hit rate 2% among 130,000; AID 1918; P48048; B-score at 10 µM;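 active = signal ratio slope over the read window, or its plate-corrected B-score, at least 3 SD from the plate mean, either direction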;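 note: B-score of the F/F0 ratio slope over 7 to 12 s after thallium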
Autophagy HCS: alters autophagy in cells. MEF GFP-LC3 puncta imaging; test concentration mostly 10 µM. calls only at 10 µM (by protocol). hit rate 0.98% among 190,000. AID 463193;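 active = percentage of spot-positive cells more than 3 SD above its plate mean, without a fluorescence outlier flag or 80% toxicity; inconclusive = no clear call, values can overlap the other calls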
Dynein cargo inh: blocks dynein driven cargo transport along microtubules; hit rate 0.47% among 220,000; AID 1381; 3617.4 mouse cells, GR-EGFP nuclear translocation imaging; test concentration mostly 20 µM; stimulated with dexamethasone, 1 µM; active compounds read low; z-score, hits read low;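 active = plate z-score of nuclear minus cytoplasmic receptor signal below a set negative limit, without overly bright fluorescence or cell loss, cut at about -3.5 in these data, passing the limit was not always enough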;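 note: z-score of nuclear minus cytoplasmic ring GR-EGFP intensity difference per well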
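Buffer or medium: tet-free medium with charcoal-stripped serum / Also added: dexamethasone agonist, 1.0 µM final, for 30 min / Timing: induction 48 h, compound 1 h, agonist 30 min / Measured by: high-content fluorescence imaging after fixation / Read-out: nuclear-to-cytoplasmic GR-EGFP distribution per well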
Redox H2O2 prof: compounds producing H2O2 with reducing agent – biochemical, NIH compound library profiling, artefact control for MLSCN library redox annotation, primary screen; hit rate 0.03% among 200,000; DTT-dependent redox cycling H2O2, phenol red/HRP absorbance; 100% = 100 µM peroxide control, 0% = buffer; activation, % at 10 µM; AID 878;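 active = activation of at least 50% relative to the plate's high and low controls in the primary single-dose screen; inactive = activation below 50%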;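 note: compound incubated with DTT at 0.8 mM final as the reducing agent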
ROMK retest: retested hit modulating human ROMK potassium channel. shares compounds with ROMK mod. hit rate 54% among 3,000. normalized thallium flux (F/F0 slope) at 10 µM. ROMK thallium flux, fluorescence ratio; active compounds read low. AID 1917;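 active = Flux at 10 µM at least 3 SD below or above vehicle control mean in one or both replicates; inconclusive = no clear call, values can overlap the other calls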
Of the large screens only hits and unclear results are named; the others gave an inactive call (follow-up assays come after a bar, where shown). An excerpt weighted towards active compounds, which were near 4.1% of everything screened.

COc1ccccc1N1CCN(C2CC(=O)N(C)C2=O)CC1 (stereo unspecified)	none
CCN(CC)c1ccc(/C=N/NC(=O)c2cnccn2)cc1	ROMK mod 3.7 | ROMK retest 0.103
COC(=O)CNC(=O)C(C)NC(=O)CNC(=O)OCc1ccccc1 (stereo unspecified)	none (no result: ROMK mod) | ROMK retest inactive
Cc1c(C(=O)Nc2ccncc2)oc2ccccc12	none (no result: ROMK mod) | ROMK retest inactive
CNc1ncnc2sc(-c3ccccc3)cc12	none
O=C(c1cccs1)N1N=C(c2ccccc2)CC1c1ccccc1O (stereo unspecified)	none
COCC(=O)Nc1c(C(=O)Nc2ccccc2OC)oc2ccccc12	none (no result: ROMK mod)
N#C/C(=C/c1ccc(N2CCCCCC2)o1)c1cccc(F)c1	ROMK mod -2.9, Autophagy HCS active | ROMK retest 0.0571
Clc1ccc(-c2c[n+](Cc3ccc(Cl)cc3Cl)c3n2CCCCC3)cc1	none (no result: KCC2 mod, ROMK mod, Autophagy HCS, Redox H2O2 prof) | ROMK retest 0.055
C=CCc1cc(OC)ccc1OCCOCCN1CCc2ccccc2C1	none
C=CCN(CC=C)S(=O)(=O)c1ccc(NC(=S)NC(=O)/C=C/c2ccc(C)cc2)cc1	ROMK mod 1.71 | ROMK retest inactive
Cc1cccc2c3nc4ccccc4nc3n(CCCN3C(=O)c4ccccc4C3=O)c12	none (no result: ROMK mod) | ROMK retest 0.0651
COc1ccc(-c2ccc(SCC(=O)c3cccs3)nn2)cc1	none (no result: ROMK mod)
CCCN1CCN(C(=O)Cn2c(=O)oc3cc(S(=O)(=O)NCc4ccccc4)ccc32)CC1	none (no result: ROMK mod)
CCCCN(CC)C(=O)CSc1nc2c(sc(=S)n2-c2ccc(OCC)cc2)c(=O)[nH]1	ROMK mod 2.8 | ROMK retest inconclusive
COc1ccccc1CNC(=O)c1ccc(OC(F)F)c(OC)c1	none (no result: ROMK mod)
CC(=O)NC1C(=O)N=C(SCC(=O)Nc2cccc(Cl)c2)NC1=O (stereo unspecified)	none
CC(=O)c1ccc(S(=O)(=O)N2CCCCC2C(=O)O)cc1 (stereo unspecified)	none
Cc1csc2c(=O)n(CCO)c(=O)[nH]c12	none (no result: Autophagy HCS, Redox H2O2 prof)
Cc1ccc(C)c(Nc2ccc(C(=O)NCCc3ccccc3)cn2)c1	ROMK mod 2.7 | ROMK retest inactive
CC1CCCCC1NC(=O)/C(C#N)=C/c1ccc(F)c(F)c1 (stereo unspecified)	ROMK mod -3 | ROMK retest 0.05
CC1CCC(C(C)C)C(OC(=O)C[n+]2cc(-c3ccc(Cl)cc3)n3c2CCCCC3)C1 (stereo unspecified)	ROMK mod -9.8, Autophagy HCS active | ROMK retest 0.049
COc1ccc(C(=O)NC(=S)NNC(=O)c2c(-c3ccccc3)noc2C)cc1OC	none (no result: ROMK mod, Autophagy HCS, Redox H2O2 prof)
COc1ccccc1Nc1nnc(C)c(=O)[nH]1	ROMK mod 2.97 (no result: KCC2 mod) | ROMK retest inactive
CCN=C1SC(CC(=O)NCC)C(=O)N1CC (stereo unspecified)	ROMK mod 3.05 | ROMK retest inactive
O=C1CC(/C=C/c2ccc(Cl)cc2)=Nc2ccccc2N1	ROMK mod -3.39 | ROMK retest 0.0588
COC(=O)c1nnn(-c2cc(Cl)cc(Cl)c2)c1C(=O)OC	none (no result: ROMK mod, Autophagy HCS, Redox H2O2 prof)
COc1ccc(-c2nc(CS(=O)CC(=O)NCc3cccnc3)c(C)o2)cc1 (stereo unspecified)	none (no result: ROMK mod)
CCCC1=NN2C(=N)/C(=C\c3ccc(SCc4ccco4)o3)C(=O)N=C2S1	ROMK mod -3.02 (no result: KCC2 mod) | ROMK retest 0.0533
COc1ccccc1-n1cc(C(=O)N2CCCC(CO)(Cc3ccccc3C)C2)cn1 (stereo unspecified)	none (no result: KCC2 mod, ROMK mod)
CCOC(=O)C(CC)Sc1nnc(COc2ccc(C)cc2)n1-c1ccccc1 (stereo unspecified)	ROMK mod -4.51 | ROMK retest 0.066
CC1=C(C(=O)OCc2ccccc2)C(/C=C/c2ccccc2)N2C(=O)CCSC2=N1 (stereo unspecified)	ROMK mod -4.92 | ROMK retest inactive
COC(=O)CC1C(=O)NCCN1C(=S)NC(=O)c1sc2ccccc2c1Cl (stereo unspecified)	none
O=C(O)c1cc([N+](=O)[O-])ccc1NCCc1ccccc1	none (no result: ROMK mod, Autophagy HCS, Redox H2O2 prof)
Cc1cccc(OCCCCNCc2ccccc2)c1	ROMK mod -1.33 | ROMK retest 0.0617
OCCC1CN(Cc2ccccc2-c2ccco2)CCN1C1CCCC1 (stereo unspecified)	ROMK mod -4 | ROMK retest 0.051
O=C(NC(Nc1ncc(S(=O)(=O)c2ccc([N+](=O)[O-])cc2)s1)(C(F)(F)F)C(F)(F)F)c1ccc(Cl)cc1	ROMK mod -3 | ROMK retest inactive
CC(=O)Cc1nsc(NC(=O)c2ccc(Br)o2)n1	none (no result: ROMK mod)
N#Cc1cc(C(=O)c2ccccc2O)cn(-c2nccs2)c1=O	ROMK mod -8.41 | ROMK retest 0.0251

Assay outcomes deposited in PubChem by several laboratories.
